Test results: ChEMBL document CHEMBL3758104, “Reinvestigating Old Pharmacophores: Are 4-Aminoquinolines and Tetraoxanes Potential Two-Stage Antimalarials?” (J Med Chem, 2016)
The source made the active and inactive calls. No cut-off for these calls is given here.

Assays:
Plasmodium falciparum [1] = experiment: Antimalarial activity against chloroquine-resistant Plasmodium falciparum W2 after 48 hrs by [3H]hypoxanthine incorporation assay; type: functional, organism-based
Procedure, shortened: (§1)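 P. falciparum D6 (Sierra I/UNC clone), W2 (Indochina I clone), TM91C235 (South-East Asian clone) cultured with compound; growth inhibition by [3H]hypoxanthine incorporation (modified Desjardins/Milhous method). Chloroquine, mefloquine, artemisinin as positive controls. IC50 in nM; technical triplicates, curve fits R2 0.96–1.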

[2] = Half life in human liver microsomes at 1 uM by LC-MS/MS analysis; type: ADME
[3] = Selectivity index, ratio of IC50 for mouse RAW 264.7 cells to IC50 for chloroquine susceptible Plasmodium falciparum D6; type: toxicity; conditions: read-out: Ratio IC50
RAW264.7 = experiment: Cytotoxicity against mouse RAW264.7 cells; type: cell-based
[4] = Half life in mouse liver microsomes at 1 uM by LC-MS/MS analysis; type: ADME
Plasmodium falciparum [5] = experiment: Antimalarial activity against chloroquine-susceptible Plasmodium falciparum D6 after 48 hrs by [3H]hypoxanthine incorporation assay; type: functional, organism-based; procedure, shortened: as §1
Plasmodium falciparum [6] = experiment: Antimalarial activity against mutidrug resistant Plasmodium falciparum TM91C235 after 48 hrs by [3H]hypoxanthine incorporation assay; type: functional, organism-based; procedure, shortened: as §1
Plasmodium berghei [7] = experiment: Antimalarial activity against Plasmodium berghei ANKA infected in C57Bl6 mouse at 80 mg/kg/day, po measured on day 3 to 5 by Thompson test; type: functional
Plasmodium berghei [8] = experiment: Antimalarial activity against Plasmodium berghei ANKA infected in C57Bl6 mouse assessed as increase in cure rate at 80 mg/kg/day, po administered for day 3 to 5 by Thompson test; type: functional, organism-based
Procedure, shortened: (§2)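 Modified Thompson test: C57Bl6 female mice inoculated intraperitoneally on day 0 with 1×10^6 P. berghei ANKA-infected erythrocytes; compound suspended in 0.5% hydroxyethylcellulose–0.1% Tween 80, given orally once daily on days 3, 4 and 5 post infection. Parasitemia by Giemsa-stained thin tail-blood smears on days 0, 3, 6, 10, 13, 17, 20, 24, 27, 31. Cure = survival without parasitemia to day 31.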

Mus musculus = experiment: Toxicity in Plasmodium berghei ANKA infected C57Bl6 mouse at 160 mg/kg/day, po administered for 3 days measured 2 times a day for 31 days; type: organism-based; conditions: in vivo, 744 h
[9] = Inhibition of beta hematin formation measured as hemin equivalent after 18 hrs; type: physicochemical
Procedure, shortened: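 Hemin (16 mM in DMSO) mixed with compound at 0.125–5 mol equiv to hemin, plus water and 8 M acetate buffer pH 5.2, 25% DMSO final. Incubated 18 h at 37 °C. Pellet washed with DMSO, dissolved in 0.1 M NaOH, absorbance read at 405 nm (corrected at 670 nm) against a hemin calibration.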

[10] = Selectivity index, ratio of IC50 for human HepG2 cells to IC50 for chloroquine susceptible Plasmodium falciparum D6; type: toxicity, cell-based; conditions: read-out: Ratio IC50
Plasmodium berghei [11] = experiment: Antimalarial activity against Plasmodium berghei ANKA infected in C57Bl6 mouse assessed as reduction of parasitemia at 160 mg/kg/day, po administered for day 3 to 5 measured on day 6 by Thompson test; type: functional, organism-based; procedure, shortened: as §2
Plasmodium berghei [12] = experiment: Antimalarial activity against Plasmodium berghei ANKA infected in C57Bl6 mouse assessed as reduction of parasitemia at 160 mg/kg/day, po administered for day 3 to 5 measured after 10 to 14 days by Thompson test; type: functional, organism-based; procedure, shortened: as §2
Plasmodium berghei [13] = experiment: Antimalarial activity against Plasmodium berghei ANKA infected in C57Bl6 mouse at 40 mg/kg/day, po on days 3 to 5 by Thompson test; type: functional
Plasmodium berghei [14] = experiment: Antimalarial activity against Plasmodium berghei ANKA infected in po dosed C57Bl6 mouse administered on day 3 to 5 by Thompson test; type: functional; procedure, shortened: as §2
HepG2 = experiment: Cytotoxicity against human HepG2 cells after 48 hrs by MTT assay; type: cell-based; conditions: HepG2, 48 h
Plasmodium berghei [15] = experiment: Antimalarial activity against Plasmodium berghei ANKA infected in C57Bl6 mouse at 160 mg/kg/day, po measured on day 3 to 5 by Thompson test; type: functional
Plasmodium berghei [16] = experiment: Antimalarial activity against sporozoite stage of Plasmodium berghei infected in human Huh7 cells assessed as inhibition of parasite infection pre-incubated for 24 hrs followed by parasite infection measured after 48 hrs by bioluminescence assay; type: functional, organism-based; conditions: Huh-7
Plasmodium berghei [17] = experiment: Antimalarial activity against sporozoite stage of Plasmodium berghei infected in human Huh7 cells assessed as remaining parasite infection at 5 uM pre-incubated for 24 hrs followed by parasite infection measured after 48 hrs by bioluminescence assay; conditions: Huh-7
Plasmodium berghei [18] = experiment: Antimalarial activity against sporozoite stage of Plasmodium […] infected in human HepG2 cells; type: functional, organism-based

SMILES | IC50 (Plasmodium falciparum [1]) [µM] | IC50 (Plasmodium falciparum [5]) [µM] | IC50 (Plasmodium falciparum [6]) [µM] | Activity (Mus musculus) | selectivity ratio [10] | IC50 (HepG2) [µM] | also measured
CC(CNCC12CC3CC(CC(C3)C1)C2)Nc1ccnc2cc(Cl)ccc12 (stereo unspecified) | 0.003 | 0.001 | 0.001 |  |  |  | half-life at 1 µM [2]: 11 min; selectivity ratio [3]: 2900; IC50 (RAW264.7): 2.9 µM; half-life at 1 µM [4]: 10 min
CC(CCNCC12CC3CC(CC(C3)C1)C2)Nc1c(F)cnc2ccccc12 (stereo unspecified) | 0.157 | 0.06 | 0.259 | Non-toxic | 3 |  | MST (Plasmodium berghei [7]): 12.8 days; Activity (Plasmodium berghei [8]): inactive; IC50 [9]: 0.61 equiv
Clc1ccc2c(NCCNCC34CC5CC(CC(C5)C3)C4)ccnc2c1 |  |  |  | Non-toxic |  |  | Activity (Plasmodium berghei [11]): Active; Activity (Plasmodium berghei [12]): inactive; MST (Plasmodium berghei [13]): >21.4 days; MAC (Plasmodium berghei [14]): 40 mg/kg/day
CC(CCNCCC12CC3CC(CC(C3)C1)C2)Nc1ccnc2ccccc12 (stereo unspecified) | 0.126 | 0.007 | 0.102 |  | 227 | 1.59 | 
CCN(CC)CCCNc1c(F)cnc2cc(Cl)ccc12 |  |  |  | Non-toxic |  |  | MST (Plasmodium berghei [15]): 14.6 days
COC(=O)CCC(C)[C@H]1CC[C@H]2[C@@H]3[C@H](OC(C)=O)C[C@@H]4CC5(CC[C@]4(C)[C@H]3C[C@H](OC(C)=O)[C@]12C)OOC1(CCCCC1)OO5 (stereo partly specified) |  |  |  |  |  |  | IC50 (Plasmodium berghei [16]): < 1 µM; % infection at 5 µM (Plasmodium berghei [17]): 31%
CC(NCCCCNc1ccnc2cc(Cl)ccc12)C12CC3CC(CC(C3)C1)C2 (stereo unspecified) | 0.025 | 0.007 | 0.019 |  | 441 | 3.09 | 
CC(CCCNc1ccnc2cc(Cl)ccc12)NCCC12CC3CC(CC(C3)C1)C2 (stereo unspecified) | 0.081 | 0.009 | 0.047 |  | 289 | 2.6 | 
CC(CCNCCC12CC3CC(CC(C3)C1)C2)Nc1ccnc2cc(Cl)ccc12 (stereo unspecified) | 0.013 | 0.013 | 0.013 |  | 1870 | 24.3 | half-life at 1 µM [2]: 60 min; half-life at 1 µM [4]: 60 min; IC50 (Plasmodium berghei [16]): 2.5 µM; % infection at 5 µM (Plasmodium berghei [17]): 8%
O=C1C(O)=C([C@H]2CC[C@H](c3ccc(Cl)cc3)CC2)C(=O)c2ccccc21 [ATOVAQUONE] |  |  |  |  |  |  | IC50 (Plasmodium berghei [18]): 0.022 µM
CC(CCNCC12CC3CC(CC(C3)C1)C2)Nc1ccnc2ccccc12 (stereo unspecified) | 0.185 | 0.017 | 0.135 | Non-toxic | 136 | 2.32 | MST (Plasmodium berghei [7]): 15.2 days; Activity (Plasmodium berghei [8]): inactive; half-life at 1 µM [2]: 60 min; half-life at 1 µM [4]: 60 min; IC50 [9]: 1.22 equiv
C[C@@H]1CC[C@H]2[C@@H](C)C(=O)O[C@@H]3O[C@@]4(C)CC[C@@H]1[C@]32OO4 [ARTEMISININ] | 0.007 | 0.009 | 0.013 |  |  |  | IC50 (Plasmodium berghei [18]): 12 µM
CC(CCCNc1ccnc2cc(Cl)ccc12)NCC12CC3CC(CC(C3)C1)C2 (stereo unspecified) | 0.282 | 0.051 | 0.165 |  | 32 | 1.61 | 
CC(CCNCCC12CC3CC(CC(C3)C1)C2)Nc1c(F)cnc2cc(Cl)ccc12 (stereo unspecified) | 0.203 | 0.143 | 0.171 |  | 22 | 3.21 | IC50 (Plasmodium berghei [16]): 1 µM; % infection at 5 µM (Plasmodium berghei [17]): 3%
CC(CNc1ccnc2cc(Cl)ccc12)NCC12CC3CC(CC(C3)C1)C2 (stereo unspecified) | 0.01 | 0.002 | 0.009 |  |  |  | half-life at 1 µM [2]: 13 min; selectivity ratio [3]: 1890; IC50 (RAW264.7): 3.77 µM; half-life at 1 µM [4]: 10 min
CC(CNCCC12CC3CC(CC(C3)C1)C2)Nc1ccnc2cc(Cl)ccc12 (stereo unspecified) | 0.004 | 0.001 | 0.001 | Non-toxic |  |  | Activity (Plasmodium berghei [11]): Active; Activity (Plasmodium berghei [12]): inactive; half-life at 1 µM [2]: 57 min; selectivity ratio [3]: 2910; IC50 (RAW264.7): 2.91 µM; half-life at 1 µM [4]: 60 min; MST (Plasmodium berghei [15]): 27.6 days

SMILES | IC50 (Plasmodium falciparum [1]) [µM] | IC50 (Plasmodium falciparum [5]) [µM] | IC50 (Plasmodium falciparum [6]) [µM] | Activity (Mus musculus) | selectivity ratio [10] | IC50 (HepG2) [µM] | also measured
CC(CCNCC12CC3CC(CC(C3)C1)C2)Nc1nc2cc(Cl)ccc2cc1F (stereo unspecified) |  |  |  |  |  |  | IC50 (Plasmodium berghei [16]): 1 µM; % infection at 5 µM (Plasmodium berghei [17]): 2%
CCN(CC)CCCC(C)Nc1c(F)cnc2cc(Cl)ccc12 (stereo unspecified) |  |  |  | Non-toxic |  |  | MST (Plasmodium berghei [15]): 16.8 days; IC50 (Plasmodium berghei [16]): 1 µM; IC50 [9]: 1.07 equiv; % infection at 5 µM (Plasmodium berghei [17]): 35%
O[C@@H](c1cc(C(F)(F)F)nc2c(C(F)(F)F)cccc12)[C@H]1CCCCN1 [(S,R)-MEFLOQUINE] | 0.005 |  |  |  |  |  | 
C[C@H]1[C@H](N2CCS(=O)(=O)CC2)O[C@@H]2O[C@@]3(C)CC[C@H]4[C@H](C)CC[C@@H]1[C@@]24OO3 [ARTEMIFONE] |  |  |  |  |  |  | IC50 (Plasmodium berghei [18]): 0.04 µM
CC(NCCCNc1ccnc2cc(Cl)ccc12)C12CC3CC(CC(C3)C1)C2 (stereo unspecified) | 0.022 | 0.004 | 0.015 |  | 790 |  | half-life at 1 µM [2]: 16 min; IC50 (RAW264.7): 3.16 µM; half-life at 1 µM [4]: 11 min
CCN(CC)CCCNc1nc2cc(Cl)ccc2cc1F |  |  |  | Non-toxic |  |  | MST (Plasmodium berghei [15]): 20.2 days
CC(CNc1ccnc2cc(Cl)ccc12)NCCC12CC3CC(CC(C3)C1)C2 (stereo unspecified) | 0.007 | 0.006 | 0.007 | Non-toxic | 4190 | 25.1 | MST (Plasmodium berghei [7]): 15.3 days; Activity (Plasmodium berghei [11]): Active; Activity (Plasmodium berghei [12]): inactive; half-life at 1 µM [2]: 27 min; half-life at 1 µM [4]: 60 min; MAC (Plasmodium berghei [14]): 80 mg/kg/day
Fc1ccc2c(CNCCCNc3ccnc4cc(Cl)ccc34)csc2c1 |  |  |  | Non-toxic |  |  | MST (Plasmodium berghei [15]): 26.4 days
Fc1ccc2scc(CNCCCCNc3ccnc4cc(Cl)ccc34)c2c1 |  |  |  | Non-toxic |  |  | MST (Plasmodium berghei [7]): 30.2 days; MST (Plasmodium berghei [15]): 30 days
CC(CCCNCCC12CC3CC(CC(C3)C1)C2)Nc1ccnc2ccccc12 (stereo unspecified) | 0.393 | 0.012 | 0.286 |  | 133 | 1.59 | 
CC(CCCNCCC12CC3CC(CC(C3)C1)C2)Nc1c(F)cnc2cc(Cl)ccc12 (stereo unspecified) | 0.547 | 0.288 | 0.59 |  | 9 | 2.61 | 
CCN(CC)CCCC(C)Nc1nc2cc(Cl)ccc2cc1F (stereo unspecified) |  |  |  |  |  |  | IC50 (Plasmodium berghei [16]): 1 µM; IC50 [9]: 2.43 equiv; % infection at 5 µM (Plasmodium berghei [17]): 40%
CC(CCCNCC12CC3CC(CC(C3)C1)C2)Nc1c(F)cnc2cc(Cl)ccc12 (stereo unspecified) | 0.488 | 0.198 | 0.342 |  | 18 | 3.55 | 
CCN(CC)CCCC(C)Nc1ccnc2cc(Cl)ccc12 (stereo unspecified) [CHLOROQUINE] |  |  |  |  |  |  | MST (Plasmodium berghei [7]): 25.6 days; MST (Plasmodium berghei [15]): >31 days; IC50 (Plasmodium berghei [18]): 9 µM
CC(CCCNCC12CC3CC(CC(C3)C1)C2)Nc1ccnc2cc(Cl)ccc12 (stereo unspecified) | 0.022 | 0.021 | 0.023 |  | 1160 | 24.3 | half-life at 1 µM [2]: 49 min; half-life at 1 µM [4]: 57 min
CC(CCNCCC12CC3CC(CC(C3)C1)C2)Nc1c(F)cnc2ccccc12 (stereo unspecified) | 0.394 | 0.154 | 0.546 |  | 3 |  | 
